Test results from ChEMBL document CHEMBL2401716, “Design and stereoselective synthesis of novel isosteviol-fused pyrazolines and pyrazoles as potential anticancer agents” (Eur J Med Chem, 2013).
pIC50: −log10 of the molar value.

Legend:
Assay type in all cases: functional, cell-based
SGC-7901 = test: Antiproliferative activity against human SGC7901 cells after 48 hrs by MTT assay; conditions: SGC-7901, 48 h
Summary of the method: (§1)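 Cells seeded in 96-well plates and exposed to compounds for 48 h at 37 °C, 5% CO2. MTT (0.5 mg/mL) then added for 4 h. Supernatant removed, formazan dissolved in DMSO, and OD read at 570 nm. Cisplatin served as positive control.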

A549 = test: Antiproliferative activity against human A549 cells after 48 hrs by MTT assay; conditions: A549, 48 h; summary of the method: as §1
Raji = test: Antiproliferative activity against human Raji cells after 48 hrs by MTT assay
Summary of the method: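 Human B-lymphoma Raji line kept in RPMI-1640 with 10% FBS and 100 U/mL penicillin at 37 °C, 5% CO2, humidified. Cells were plated in 96 wells and treated with compounds for 48 h. MTT (0.5 mg/mL) was added for 4 h, then formazan was taken up in DMSO after supernatant removal and read at 570 nm. Cisplatin served as positive control.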

HeLa = test: Antiproliferative activity against human HeLa cells after 48 hrs by MTT assay; summary of the method: as §1

| Structure (SMILES) | pIC50 (SGC-7901) | pIC50 (A549) | pIC50 (Raji) | pIC50 (HeLa) |
| --- | --- | --- | --- | --- |
| CCOC(=O)[C@]1(C)CCC[C@@]2(C)[C@@H]3CC[C@@]4(C)C[C@]3(CC[C@@H]21)[C@@H]1CN(c2ccc(C)cc2)N=C14 | 4.53 | 4.86 | 5.41 | 4.54 |
| CCOC(=O)[C@]1(C)CCC[C@@]2(C)[C@@H]3CC[C@@]4(C)C[C@]3(CC[C@@H]21)[C@@H]1CN(c2cccc(C(F)(F)F)c2)N=C14 | < 4.30 | < 4.30 | 5.14 | < 4.30 |
| CCOC(=O)[C@]1(C)CCC[C@@]2(C)[C@@H]3CC[C@@]4(C)C[C@]3(CC[C@@H]21)[C@@H]1CN(c2c(C)cccc2C)N=C14 | 4.78 | 4.76 | 5.25 | 4.54 |
| CCOC(=O)[C@]1(C)CCC[C@@]2(C)[C@@H]3CC[C@@]4(C)C[C@]3(CC[C@@H]21)c1cnn(-c2ccc(F)cc2)c14 | 4.59 | 4.65 | 5.15 | < 4.30 |
| CCOC(=O)[C@]1(C)CCC[C@@]2(C)[C@@H]3CC[C@@]4(C)C[C@]3(CC[C@@H]21)c1cnn(-c2ccc(Br)cc2)c14 | 4.53 | 4.64 | 5.32 | < 4.30 |
| CCOC(=O)[C@]1(C)CCC[C@@]2(C)[C@@H]3CC[C@@]4(C)C[C@]3(CC[C@@H]21)c1cnn(-c2cccc([N+](=O)[O-])c2)c14 | < 4.30 | < 4.30 | 5.13 | < 4.30 |
| CCOC(=O)[C@]1(C)CCC[C@@]2(C)[C@@H]3CC[C@@]4(C)C[C@]3(CC[C@@H]21)[C@@H]1CN(c2ccc(F)cc2)N=C14 | < 4.30 | < 4.30 | 5.35 | < 4.30 |
| CCOC(=O)[C@]1(C)CCC[C@@]2(C)[C@@H]3CC[C@@]4(C)C[C@]3(CC[C@@H]21)[C@@H]1CN(c2cccc(Cl)c2)N=C14 | < 4.30 | < 4.30 | 5.34 | < 4.30 |
| C[C@@]12CC[C@@H]3[C@@](CC[C@H]4[C@@]3(C)CCC[C@@]4(C)C(=O)O)(CC1=O)C2 [ISOSTEVIOL] | < 4.30 | < 4.30 | < 4.30 | < 4.30 |

Next, values leading:

| pIC50 (SGC-7901) | pIC50 (A549) | pIC50 (Raji) | pIC50 (HeLa) | Structure (SMILES) |
| --- | --- | --- | --- | --- |
| 4.45 | 4.57 | 5.38 | < 4.30 | CCOC(=O)[C@]1(C)CCC[C@@]2(C)[C@@H]3CC[C@@]4(C)C[C@]3(CC[C@@H]21)c1cnn(-c2ccccc2F)c14 |
| 4.45 | 4.72 | 5.47 | < 4.30 | CCOC(=O)[C@]1(C)CCC[C@@]2(C)[C@@H]3CC[C@@]4(C)C[C@]3(CC[C@@H]21)c1cnn(-c2cccc(F)c2)c14 |
| 4.46 | 4.58 | 5.49 | < 4.30 | CCOC(=O)[C@]1(C)CCC[C@@]2(C)[C@@H]3CC[C@@]4(C)C[C@]3(CC[C@@H]21)c1cnn(-c2cccc(Br)c2)c14 |
| 4.45 | 4.72 | 5.11 | 4.82 | CCOC(=O)[C@]1(C)CCC[C@@]2(C)[C@@H]3CC[C@@]4(C)C[C@]3(CC[C@@H]21)c1cnn(-c2ccccc2C)c14 |
| 4.87 | 4.91 | 5.32 | < 4.30 | CCOC(=O)[C@]1(C)CCC[C@@]2(C)[C@@H]3CC[C@@]4(C)C[C@]3(CC[C@@H]21)c1cnn(-c2cccc(C)c2)c14 |
| < 4.30 | < 4.30 | 5.15 | < 4.30 | CCOC(=O)[C@]1(C)CCC[C@@]2(C)[C@@H]3CC[C@@]4(C)C[C@]3(CC[C@@H]21)c1cnn(-c2cc(F)ccc2F)c14 |
| < 4.30 | < 4.30 | 5.29 | < 4.30 | CCOC(=O)[C@]1(C)CCC[C@@]2(C)[C@@H]3CC[C@@]4(C)C[C@]3(CC[C@@H]21)c1cnn(-c2cccc(Cl)c2Cl)c14 |
| 5.57 | 5.50 | 5.96 | 4.87 | CCOC(=O)[C@]1(C)CCC[C@@]2(C)[C@@H]3CC[C@@]4(C)C[C@]3(CC[C@@H]21)c1cnn(-c2ccc(Cl)cc2Cl)c14 |
| 4.57 | 4.48 | 5.24 | 4.46 | CCOC(=O)[C@]1(C)CCC[C@@]2(C)[C@@H]3CC[C@@]4(C)C[C@]3(CC[C@@H]21)c1cnn(-c2c(Cl)cccc2Cl)c14 |
| 4.71 | 4.74 | 5.49 | 4.43 | CCOC(=O)[C@]1(C)CCC[C@@]2(C)[C@@H]3CC[C@@]4(C)C[C@]3(CC[C@@H]21)c1cnn(-c2cccc(C)c2C)c14 |
| 4.73 | 4.78 | 5.18 | 4.36 | CCOC(=O)[C@]1(C)CCC[C@@]2(C)[C@@H]3CC[C@@]4(C)C[C@]3(CC[C@@H]21)c1cnn(-c2ccc(C)cc2C)c14 |
| 5.04 | 4.93 | 5.68 | 4.69 | CCOC(=O)[C@]1(C)CCC[C@@]2(C)[C@@H]3CC[C@@]4(C)C[C@]3(CC[C@@H]21)c1cnn(-c2c(C)cccc2C)c14 |
| 4.42 | 4.80 | 5.19 | 4.42 | CCOC(=O)[C@]1(C)CCC[C@@]2(C)[C@@H]3CC[C@@]4(C)C[C@]3(CC[C@@H]21)c1cnn(-c2ccc(C)c(C)c2)c14 |
